Data taken from ChEMBL document CHEMBL4138099, “Design, synthesis and biological evaluation of uncharged catechol derivatives as selective inhibitors of PTP1B” (Eur J Med Chem, 2017).
Activity calls are given as the source filed them. No cut-off for these calls is given here.

Assays:
[1] = biological target: T1, Tyrosine-protein phosphatase non-receptor type 1 (Homo sapiens, UniProt P18031); test: Inhibition of recombinant GST-tagged PTP1B catalytic domain (1 to 321 residues) (unknown origin) expressed in Escherichia coli BL21(DE3) using pNPP as substrate after 30 mins by spectrophotometer
T1 sequence (P18031 whole entry): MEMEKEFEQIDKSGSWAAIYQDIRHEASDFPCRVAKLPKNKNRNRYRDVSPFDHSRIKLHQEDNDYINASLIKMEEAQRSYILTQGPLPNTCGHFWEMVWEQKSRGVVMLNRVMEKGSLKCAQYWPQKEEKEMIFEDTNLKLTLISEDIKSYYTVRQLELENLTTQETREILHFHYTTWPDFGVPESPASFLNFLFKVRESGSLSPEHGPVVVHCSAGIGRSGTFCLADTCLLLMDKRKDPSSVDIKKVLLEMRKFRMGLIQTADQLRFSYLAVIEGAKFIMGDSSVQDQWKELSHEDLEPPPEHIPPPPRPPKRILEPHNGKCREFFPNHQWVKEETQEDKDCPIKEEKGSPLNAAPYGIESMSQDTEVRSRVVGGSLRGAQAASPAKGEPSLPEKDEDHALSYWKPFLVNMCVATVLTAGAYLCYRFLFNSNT
Method in brief: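 Assay at 37 °C, pH 7.5, in 10 mM Tris-HCl, 25 mM NaCl, 1 mM EDTA and 2 mM DTT, with 4 mM pNPP and 60 nM PTP1B. Inhibitor was added from DMSO at final 100 to 0.01 µM, and the reaction was started with enzyme. After 30 min it was stopped with 1 N NaOH and read at 405 nm. IC50 came from a sigmoidal fit of relative activity versus concentration.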

[2] = biological target: T2, Tyrosine-protein phosphatase non-receptor type 2 (Homo sapiens, UniProt P17706); test: Inhibition of TCPTP (unknown origin) using pNPP as substrate after 30 mins by spectrophotometer
T2 sequence (P17706 whole entry): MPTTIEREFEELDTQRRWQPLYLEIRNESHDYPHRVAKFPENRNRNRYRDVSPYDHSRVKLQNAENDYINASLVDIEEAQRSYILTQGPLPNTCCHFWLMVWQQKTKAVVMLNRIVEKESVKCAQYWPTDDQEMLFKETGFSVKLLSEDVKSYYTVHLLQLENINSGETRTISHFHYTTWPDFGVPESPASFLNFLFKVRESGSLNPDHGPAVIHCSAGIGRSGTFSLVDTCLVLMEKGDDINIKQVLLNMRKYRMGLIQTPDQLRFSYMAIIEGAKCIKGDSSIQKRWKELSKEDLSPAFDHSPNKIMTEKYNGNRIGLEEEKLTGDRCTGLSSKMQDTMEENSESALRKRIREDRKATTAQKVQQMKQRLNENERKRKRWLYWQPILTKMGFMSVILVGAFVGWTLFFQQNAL

Homo sapiens = organism: Homo sapiens; test: Selectivity ratio of IC50 for TCPTP (unknown origin) to IC50 for recombinant GST-tagged PTP1B catalytic domain (1 to 321 residues) (unknown origin)
[3] = biological target: T3, Tyrosine-protein phosphatase non-receptor type 1 (Homo sapiens) (UniProt P18031); test: Inhibition of recombinant GST-tagged PTP1B catalytic domain (1 to 321 residues) (unknown origin) expressed in Escherichia coli BL21(DE3) at 1 mM using pNPP as substrate after 30 mins by spectrophotometric method relative to control
T3 sequence (whole entry): T1 sequence (P18031 whole entry)
Method in brief: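 PTP1B (60 nM) reacted with 4 mM pNPP at 37 °C and pH 7.5 in 10 mM Tris-HCl, 25 mM NaCl, 1 mM EDTA, 2 mM DTT. The compound was added from DMSO at 1% v/v. The reaction was started with enzyme and stopped with 1 N NaOH after 30 min. p-Nitrophenol was read at 405 nm, and activity was taken relative to control.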

[4] = biological target: T4, Tyrosine-protein phosphatase non-receptor type 1 (Mus musculus) (UniProt P35821); test: Inhibition of PTP1B in mouse C2C12 cells assessed as increase in insulin stimulated IRS-1 phosphorylation at 2 uM preincubated for 1 hr followed by 100 nM insulin addition measured after 30 mins by immunoblot method; assay type: cell-based
T4 sequence (whole entry): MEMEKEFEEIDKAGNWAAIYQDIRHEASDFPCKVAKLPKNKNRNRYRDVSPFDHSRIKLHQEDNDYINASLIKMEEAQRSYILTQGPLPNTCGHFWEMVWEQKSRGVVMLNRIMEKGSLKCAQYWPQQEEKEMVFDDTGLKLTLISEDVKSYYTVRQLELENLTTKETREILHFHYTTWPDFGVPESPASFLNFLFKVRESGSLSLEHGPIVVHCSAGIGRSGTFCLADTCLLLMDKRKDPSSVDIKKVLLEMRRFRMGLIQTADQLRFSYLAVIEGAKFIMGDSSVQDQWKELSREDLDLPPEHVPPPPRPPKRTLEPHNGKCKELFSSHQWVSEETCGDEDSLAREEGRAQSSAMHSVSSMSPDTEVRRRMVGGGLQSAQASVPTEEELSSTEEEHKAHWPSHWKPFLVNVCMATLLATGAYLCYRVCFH
Method in brief: (§1)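 C2C12 myoblasts were grown in DMEM with 10% fetal calf serum and differentiated to myotubes in 10% horse serum. Myotubes were serum-starved 24 h, then given inhibitor at 0.5–4 µM in serum-free DMEM and stimulated with 100 nM insulin for 30 min at 37 °C. RIPA lysates (10 µg protein) were immunoblotted for phospho-proteins, detected by ECL and quantified by densitometry.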

[5] = biological target: T4, Tyrosine-protein phosphatase non-receptor type 1 (Mus musculus); test: Inhibition of PTP1B in mouse C2C12 cells assessed as increase in insulin stimulated IRbeta phosphorylation at 2 uM preincubated for 1 hr followed by 100 nM insulin addition measured after 30 mins by immunoblot method; assay type: cell-based; method in brief: as §1
[6] = biological target: T4, Tyrosine-protein phosphatase non-receptor type 1 (Mus musculus); test: Inhibition of PTP1B in mouse C2C12 cells assessed as increase in insulin stimulated AKT phosphorylation at 2 uM preincubated for 1 hr followed by 100 nM insulin addition measured after 30 mins by immunoblot method; assay type: cell-based; method in brief: as §1
[7] = biological target: T3, Tyrosine-protein phosphatase non-receptor type 1 (Homo sapiens); test: Competitive inhibition of recombinant GST-tagged PTP1B catalytic domain (1 to 321 residues) (unknown origin) expressed in Escherichia coli BL21(DE3) at 1 to 4 uM using varying levels of pNPP as substrate after 30 mins by spectrophotometric method
Method in brief: (§2)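 PTP1B-catalysed pNPP hydrolysis read by absorbance of p-nitrophenol at 405 nm, run with pNPP at 0.5, 1.0, 2.0, 4.0 and 8.0 mM, with and without inhibitor. Inhibition mode was assigned from double-reciprocal (1/v) plots.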

[8] = biological target: T3, Tyrosine-protein phosphatase non-receptor type 1 (Homo sapiens); test: Competitive inhibition of recombinant GST-tagged PTP1B catalytic domain (1 to 321 residues) (unknown origin) expressed in Escherichia coli BL21(DE3) at 1 to 8 uM using varying levels of pNPP as substrate after 30 mins by spectrophotometric method; method in brief: as §2

| Structure (SMILES) | IC50 [1] | other results |
| --- | --- | --- |
| COC(=O)CSc1nnc(-c2ccc(O)c(O)c2)o1 | 35.6 µM |  |
| COc1ccc(OC(=O)CSc2nnc(-c3ccc(O)c(O)c3)o2)cc1 | 6.02 µM | IC50 [2]: > 100 µM; Ratio IC50 (Homo sapiens): > 16.6 |
| O=C(CSc1nnc(-c2ccc(O)c(O)c2)o1)Oc1ccc(OCc2ccccc2)cc1 | 7.79 µM |  |
| O=Cc1ccc(O)c(O)c1 |  | inhibition [3]: 29% |
| O=C(CSc1nnc(-c2ccc(O)c(O)c2)o1)Oc1ccc(Oc2ccc(OCc3ccccc3)cc2)cc1 | 21.4 µM |  |
| O=C(CSc1nnc(-c2ccc(O)c(O)c2)o1)c1ccccc1 | 15.5 µM |  |
| O=C(CSc1nnc(-c2ccc(O)c(O)c2)o1)Oc1ccc(C(F)(F)F)cc1 | 21.4 µM |  |
| O=C(CSc1nnc(-c2ccc(O)c(O)c2)o1)Oc1ccccc1 | 8.09 µM |  |
| COCCc1ccc(Oc2ccc(OC(=O)CSc3nnc(-c4ccc(O)c(O)c4)o3)cc2)cc1 | 22.8 µM |  |
| Oc1ccc(-c2nnc(SCc3ccccc3)o2)cc1O | 31.6 µM |  |
| O=C(CSc1nnc(-c2ccc(O)c(O)c2)o1)Oc1ccc(Oc2ccccc2)cc1 | 9.33 µM |  |
| O=C(CSc1nnc(-c2ccc(O)c(O)c2)o1)Oc1ccc(Br)cc1 | 115 µM |  |
| CCOc1ccc(OC(=O)CSc2nnc(-c3ccc(O)c(O)c3)o2)cc1 | 7.94 µM |  |
| Cc1ccc(OC(=O)CSc2nnc(-c3ccc(O)c(O)c3)o2)cc1 | 4.74 µM |  |

Second part, led by results:

| IC50 [1] | Structure (SMILES) | other results |
| --- | --- | --- |
| 19.1 µM | COCCc1ccc(Oc2ccc(-c3cnc(-c4ccc(O)c(O)c4)o3)cc2)cc1 |  |
| 6.25 µM | Oc1ccc(-c2ncc(-c3ccc(Oc4ccc(-c5ccccc5)cc4)cc3)o2)cc1O | IC50 [2]: 5.01 µM; Ratio IC50 (Homo sapiens): 0.8 |
| 10.5 µM | CC(C)(C)c1ccc(Oc2ccc(OC(=O)CSc3nnc(-c4ccc(O)c(O)c4)o3)cc2)cc1 |  |
| 3.6 µM | CCC(C)(C)c1ccc(Oc2ccc(-c3cnc(-c4ccc(O)c(O)c4)o3)cc2)cc1 |  |
| 17 µM | CCOc1ccc(Oc2ccc(OC(=O)CSc3nnc(-c4ccc(O)c(O)c4)o3)cc2)cc1 |  |
| 0.487 µM | CC(C)(C)c1ccc(Oc2ccc(-c3cnc(-c4ccc(O)c(O)c4)o3)cc2)cc1 | IC50 [2]: 13.3 µM; inhibition [4]: Active; inhibition [5]: Active; inhibition [6]: Active; Ratio IC50 (Homo sapiens): 27.3; inhibition [7]: Active |
| 3.89 µM | Cc1ccc(Oc2ccc(C(=O)CSc3nnc(-c4ccc(O)c(O)c4)o3)cc2)cc1 | IC50 [2]: 8.73 µM; Ratio IC50 (Homo sapiens): 2.24 |
| 0.807 µM | Cc1ccc(Oc2ccc(-c3cnc(-c4ccc(O)c(O)c4)o3)cc2)cc1 | inhibition [8]: Active |
| 11 µM | CC(C)c1ccc(Oc2ccc(OC(=O)CSc3nnc(-c4ccc(O)c(O)c4)o3)cc2)cc1 |  |
| 20.8 µM | CCOc1ccc(Oc2ccc(-c3cnc(-c4ccc(O)c(O)c4)o3)cc2)cc1 |  |
| 6.92 µM | COc1ccc(Oc2ccc(-c3cnc(-c4ccc(O)c(O)c4)o3)cc2)cc1 |  |
| 7.44 µM | CC(C)c1ccc(Oc2ccc(-c3cnc(-c4ccc(O)c(O)c4)o3)cc2)cc1 |  |
| 2.63 µM | Oc1ccc(-c2ncc(-c3ccc(Oc4ccccc4)cc3)o2)cc1O |  |
